From ChEMBL document CHEMBL4190220, “Withanolides from Aeroponically Grown Physalis peruviana and Their Selective Cytotoxicity to Prostate Cancer and Renal Carcinoma Cells” (J Nat Prod, 2017)
Activity calls are given as the source filed them. No cut-off for these calls is given here.

Tests used:
SK-MEL-28 [1] = assay: Cytotoxicity against human SK-MEL-28 cells assessed as reduction in cell viability up to 5 uM after 72 hrs by CellTiter96 AQueous one solution cell proliferation assay; format: functional, cell-based
Procedure, shortened: (§1)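 Melanoma cells in DMEM-based medium (5% fetal calf serum, glutamine, nonessential amino acids, pyruvate, HEPES, 2-mercaptoethanol, antibiotics). 5000 cells were grown overnight at 37 °C, then exposed to compound in DMSO in triplicate wells for 72 h. MTS absorbance at 490 nm after 2 h. % cytotoxicity = (A medium − A treatment)/A medium × 100.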

M14 [2] = assay: Cytotoxicity against human M14 cells assessed as reduction in cell viability up to 5 uM after 72 hrs by CellTiter96 AQueous one solution cell proliferation assay; format: functional, cell-based; procedure, shortened: as §1
CWR22R [3] = assay: Cytotoxicity against human 22Rv1 cells assessed as reduction in cell viability up to 5 uM after 72 hrs by CellTiter96 AQueous one solution cell proliferation assay; format: functional, cell-based
Procedure, shortened: (§2)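 Cells in RPMI with 5% fetal calf serum, glutamine, nonessential amino acids, pyruvate, HEPES, 2-mercaptoethanol and antibiotics. Seeded at 10 000 (LNCaP) or 5000 (others) and grown overnight at 37 °C, then exposed to compound in DMSO, triplicate wells, 72 h. Read by MTS at 490 nm after 2 h. % cytotoxicity = (A medium − A treatment)/A medium × 100.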

HFF [4] = assay: Cytotoxicity against HFF cells assessed as reduction in cell viability up to 5 uM after 72 hrs by CellTiter96 AQueous one solution cell proliferation assay; format: cell-based; settings: human; procedure, shortened: as §2
ACHN [5] = assay: Cytotoxicity against human ACHN cells assessed as reduction in cell viability up to 5 uM after 72 hrs by CellTiter96 AQueous one solution cell proliferation assay; format: functional, cell-based; procedure, shortened: as §2
LNCaP [6] = assay: Cytotoxicity against human LNCAP cells assessed as reduction in cell viability up to 5 uM after 72 hrs by CellTiter96 AQueous one solution cell proliferation assay; format: functional, cell-based; procedure, shortened: as §2
ACHN [7] = assay: Cytotoxicity against human ACHN cells assessed as reduction in cell viability after 72 hrs by CellTiter96 AQueous one solution cell proliferation assay; format: functional, cell-based
Procedure, shortened: (§3)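 MTS viability in RPMI with 5% fetal calf serum, 2.0 mM L-glutamine, nonessential amino acids, 1.0 mM pyruvate, penicillin/streptomycin, 10 mM HEPES and 2-mercaptoethanol. Cells were seeded at 10 000 (LNCaP) or 5000 (others) and grown overnight at 37 °C. Serial dilutions in DMSO went into triplicate wells for 72 h. MTS was read at 490 nm after 2 h. IC50 ± SD from dose–response curves, at least three independent experiments.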

SK-MEL-28 [8] = assay: Cytotoxicity against human SK-MEL-28 cells assessed as reduction in cell viability after 72 hrs by CellTiter96 AQueous one solution cell proliferation assay; format: functional, cell-based; settings: SK-MEL-28, 72 h
Procedure, shortened: (§4)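 MTS viability in DMEM with 5% fetal calf serum, 2.0 mM L-glutamine, nonessential amino acids, 1.0 mM pyruvate, penicillin/streptomycin, 10 mM HEPES and 2-mercaptoethanol. 5000 cells were grown overnight at 37 °C. Serial DMSO dilutions went into triplicate wells for 72 h. MTS absorbance was read at 490 nm after 2 h. IC50 ± SD from at least three independent dose–response experiments.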

M14 [9] = assay: Cytotoxicity against human M14 cells assessed as reduction in cell viability after 72 hrs by CellTiter96 AQueous one solution cell proliferation assay; format: functional, cell-based; settings: M14, 72 h; procedure, shortened: as §4
HFF [10] = assay: Cytotoxicity against HFF cells assessed as reduction in cell viability after 72 hrs by CellTiter96 AQueous one solution cell proliferation assay; format: cell-based; settings: Homo sapiens; procedure, shortened: as §3
CWR22R [11] = assay: Cytotoxicity against human 22Rv1 cells assessed as reduction in cell viability after 72 hrs by CellTiter96 AQueous one solution cell proliferation assay; format: functional, cell-based; settings: 22Rv1, 72 h; procedure, shortened: as §3
LNCaP [12] = assay: Cytotoxicity against human LNCAP cells assessed as reduction in cell viability after 72 hrs by CellTiter96 AQueous one solution cell proliferation assay; format: functional, cell-based; procedure, shortened: as §3

Structure (SMILES)	Activity (SK-MEL-28 [1])	Activity (M14 [2])	Activity (CWR22R [3])	Activity (HFF [4])	Activity (ACHN [5])	Activity (LNCaP [6])	IC50 (ACHN [7]) [nM]	IC50 (SK-MEL-28 [8]) [nM]	IC50 (M14 [9]) [nM]	IC50 (HFF [10]) [nM]	IC50 (CWR22R [11]) [nM]	IC50 (LNCaP [12]) [nM]
CC1=C(C)C(=O)O[C@@H]([C@](C)(O)[C@]2(O)CC[C@@]3(O)[C@@H]4C[C@@H](O)[C@@]5(O)CC=CC(=O)[C@]5(C)[C@H]4CC[C@]23C)C1	inactive	inactive	inactive	Non-Toxic	inactive	inactive						
CC1=C(C)C(=O)O[C@@H]([C@](C)(O)C2=CC[C@@]3(O)[C@@H]4C[C@H]5O[C@]56[C@@H](O)C=CC(=O)[C@]6(C)[C@H]4CC[C@]23C)C1	inactive	inactive	inactive	Non-Toxic	inactive	inactive						
CC(=O)OC[C@]12CC[C@H]3[C@@H](C[C@H]4O[C@]45CC=CC(=O)[C@]35C)[C@]1(O)CC[C@@]2(O)[C@@](C)(O)[C@H]1CC(C)=C(C)C(=O)O1							570	> 2000	> 2000	> 2000	30	
CC1=C(C)C(=O)O[C@@H]([C@](C)(O)[C@]2(O)CC[C@@]3(O)[C@@H]4C[C@H](Cl)[C@]5(O)[C@@H](O)C=CC(=O)[C@]5(C)[C@H]4CC[C@]23C)C1	inactive	inactive	inactive	Non-Toxic	inactive	inactive						
C[C@H]1C(=O)OC[C@H]1C[C@@H](O)[C@](C)(O)[C@]1(O)CC[C@@]2(O)[C@@H]3CC=C4C=CCC(=O)[C@]4(C)[C@H]3CC[C@]12C	inactive	inactive	inactive	Non-Toxic	inactive	inactive						
C[C@H]1C(=O)OC[C@H]1C[C@@H](O)[C@](C)(O)[C@]1(O)CC[C@@]2(O)[C@@H]3C[C@H]4O[C@]45CC=CC(=O)[C@]5(C)[C@H]3CC[C@]12C	inactive	inactive	inactive	Non-Toxic	inactive	inactive						
C[C@H]1C(=O)O[C@@H]([C@](C)(O)[C@H]2CC[C@@]3(O)[C@@H]4CC=C5CC=CC(=O)[C@]5(C)[C@H]4CC[C@]23C)[C@@H](O)[C@@H]1CO	inactive	inactive	inactive	Non-Toxic	inactive	inactive						
C[C@H]1C(=O)OC[C@H]1C[C@@H](O)[C@](C)(O)[C@@]1(O)CC[C@@]2(O)[C@@H]3CC=C4CC=CC(=O)[C@]4(C)[C@H]3CC[C@]12C	inactive	inactive	inactive	Non-Toxic	inactive	inactive						
C[C@H]1C(=O)OC[C@H]1C[C@@H](O)[C@](C)(O)C1=CC[C@H]2[C@@H]3C[C@H]4O[C@]45CC=CC(=O)[C@]5(C)[C@H]3CC[C@]12C	inactive	inactive	inactive	Non-Toxic	inactive	inactive						
CC1=C(C)C(=O)O[C@@H]([C@](C)(O)[C@]2(O)CC[C@@]3(O)[C@@H]4CC=C5[C@@H](O)C=CC(=O)[C@]5(C)[C@H]4CC[C@]23C)C1							1000	> 2000	> 2000	> 2000	70	110
CC1=C(C)C(=O)O[C@@H]([C@](C)(O)[C@]2(O)CC[C@@]3(O)[C@@H]4[C@@H](O)[C@H]5O[C@]56CC=CC(=O)[C@]6(C)[C@H]4CC[C@]23C)C1							> 2000	> 2000	> 2000	> 2000	260	330
